Reference: PubChem BioAssay
Calls of active or inactive are those of the source.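 The calls were made as follows, unless noted: active = visual image review flags a hit and inhibition of aggregation exceeds 20%; inconclusive = visual hit but inhibition at or below 20%; inactive = no hit on visual image review.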

What was measured:
[1] = inhibitors of TNFa-induced NFkB p65 translocation, primary screen, imaging, HUVEC, MLSMR starter and 10KST1 sets (AID 438;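 active = inhibition above 20% together with a positive visual image hit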;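 also: compound added about 3h40 before a 20 min TNFalpha stimulation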;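 as to inhibition: signal is the nuclear over cytoplasmic p65 intensity ratio per well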); details: HUVEC TNFa-induced p65 nuclear translocation; cell count: measured here: nuclei count (cytotoxicity indicator), at 2.08 µM; inhibition: at 2 µM, stronger effect = higher value, 0% TNFa-plus-vehicle, 100% no-TNFa wells
[2] = reduction of polyQ htt aggregates in cells – imaging, exon1htt(103Q)mCFP cells, high-content imaging, primary screen (AID 483); details: exon1htt(103Q)mCFP cell line, aggregate imaging, at 2 µM; inhibition of aggregation: stronger effect = higher value; nuclei count: measured here: cell count, toxicity;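 also: compound exposure lasted 3 days before fixation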;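 as to nuclei count: percent of the per-plate median nuclei count of sample wells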
[3] = endothelial E-selectin expression blockers – imaging, HUVEC, immunofluorescence, MLSMR starter and 10KST1 sets, primary screen (AID 487;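 active = visually confirmed hit in the image check and inhibition above 20%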;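 as to inhibition: signal is fraction of cell area covered by stained E-selectin grains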;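 as to nuclei count: 100% = median nuclei count of all wells on the same plate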); details: HUVEC TNFalpha-induced E-selectin immunofluorescence imaging, at 2 µM; inhibition: stronger effect = higher value; nuclei count: measured here: cell number, toxicity
[4] = target: Voltage-gated potassium channel subunit beta-2 (Rattus norvegicus) (UniProt P62483); assay: inhibitors of rat Kvbeta2 reductase activity – biochemical, NADPH fluorescence, primary screen (AID 622;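 active = fluorescence slope higher than the sample average by over 3 SD, cut at about -0.22 in these data, passing the limit was not always enough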;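 also: slope of raw intensity against log time taken from 70 to 1610 s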); details: recombinant KvBeta, 4-cyanobenzaldehyde reduction, at 10 µM, stronger effect = higher value
Chain of Voltage-gated potassium channel subunit beta-2 (Rattus norvegicus) (P62483 whole entry, looked up): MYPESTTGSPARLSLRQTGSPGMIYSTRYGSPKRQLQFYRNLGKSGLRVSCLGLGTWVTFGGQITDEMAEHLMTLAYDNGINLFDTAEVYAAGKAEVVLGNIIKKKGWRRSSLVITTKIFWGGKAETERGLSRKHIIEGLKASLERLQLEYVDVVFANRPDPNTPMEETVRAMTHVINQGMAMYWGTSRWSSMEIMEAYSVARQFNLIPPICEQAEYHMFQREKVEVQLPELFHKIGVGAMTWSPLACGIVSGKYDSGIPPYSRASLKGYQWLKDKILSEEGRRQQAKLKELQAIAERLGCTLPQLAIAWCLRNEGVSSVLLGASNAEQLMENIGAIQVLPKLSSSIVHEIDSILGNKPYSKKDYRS

[5] = target: Voltage-gated potassium channel subunit beta-2 (Rattus norvegicus) (UniProt P62483); assay: enhancers of rat Kvbeta2 NADPH turnover – biochemical, NADPH fluorescence, primary screen (AID 623;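 active = NADPH fluorescence slope more negative than the mean of all samples by about 3 SD, 99.7% confidence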;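 also: fluorescence intensity change per second fitted from 20 to 320 s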); details: Recombinant KvBeta, NADPH fluorescence decrease slope, 10 min; at 10 µM; stronger effect = lower value
[6] = target: Muscarinic acetylcholine receptor M4 (Homo sapiens) (UniProt P08173); assay: M4-linked GIRK flux change, two-sided – cell-based, HEK293 M4/GIRK, thallium flux, BTC-AM, M4 allosteric agonist project, primary screen (AID 625;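 active = fluorescence slope after compound addition differing from the mean of all tested samples at 99.7% confidence, mostly higher but some lower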;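 also: thallium influx through GIRK channels coupled to M4 in HEK293 cells with BTC-AM dye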); details: at 10 µM, actives lie on both sides
Chain of Muscarinic acetylcholine receptor M4 (Homo sapiens) (P08173 whole entry, looked up): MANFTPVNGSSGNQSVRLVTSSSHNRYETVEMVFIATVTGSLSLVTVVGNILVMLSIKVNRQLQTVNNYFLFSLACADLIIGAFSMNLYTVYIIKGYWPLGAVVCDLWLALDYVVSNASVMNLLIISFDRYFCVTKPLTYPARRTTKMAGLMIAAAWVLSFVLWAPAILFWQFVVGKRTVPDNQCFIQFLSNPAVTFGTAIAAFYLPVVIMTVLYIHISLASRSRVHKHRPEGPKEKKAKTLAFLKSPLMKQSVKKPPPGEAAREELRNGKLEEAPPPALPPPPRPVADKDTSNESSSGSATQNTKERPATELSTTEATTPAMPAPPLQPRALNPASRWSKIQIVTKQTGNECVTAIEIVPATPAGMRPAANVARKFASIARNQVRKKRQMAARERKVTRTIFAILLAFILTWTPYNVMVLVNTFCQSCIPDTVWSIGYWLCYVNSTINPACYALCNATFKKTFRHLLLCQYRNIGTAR
How it was run: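 Assay system: HEK293 cells with M4 receptor and GIRK channels / Controls: carbachol and DMSO controls / Schedule: 1 h dye loading, 2 min kinetic read / Technique: kinetic fluorescence with BTC-AM dye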

[7] = blockers of RIG-like receptor reporter activation – cell-based, Sendai virus stimulus, luciferase, 10K MLSCN set, TLR/RLR signaling modifier project, primary screen (AID 602276;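 active = inhibition at or above 50% at 10 µM; inactive = inhibition below 50%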;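 also: firefly luciferase from ISG56 promoter only with Renilla not read in this screen; 0% = Sendai virus plus DMSO and 100% = medium plus DMSO without virus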); details: HEK293 RL24 IRF3 luciferase reporter, at 10 µM, stronger effect = higher value
[8] = TLR3 IRF3 reporter activation blockers – cell-based, poly I:C stimulus, luciferase, 10K MLSCN set, primary screen (AID 602277;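 active = inhibition of the reporter signal at or above 50%; inactive = inhibition below 50%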); details: HEK293-TLR3 RL24 IRF3 luciferase reporter, at 10 µM, stronger effect = higher value

SMILES | cell count [1] | inhibition [1] | inhibition of aggregation [2] | nuclei count [2] | inhibition [3] | nuclei count [3] | fluorescence slope [4] | NADPH fluorescence slope [5] | fluorescence slope [6] | inhibition [7] | inhibition [8]
COc1ccc(C2=NOC(C(=O)NCc3ccc(F)cc3)C2)cc1OC (centres undefined) | 601 | 14.3% (inactive) | -82.4% (inactive) | 2.5% | -172% (inactive) | 99.1% | -0.493 (inactive) | 4.2e-05 (inactive) | 0.00618 (inactive) | 22.8% (inactive) | 82.8% (active)
COc1ccc(-n2nc(C(=O)Nc3ccc4c(c3)OCO4)c3c4ccccc4n(C)c3c2=O)cc1 | 218 | 4.3% (inactive) | -21.9% (inactive) | 47.3% | -66% (inactive) | 97.1% | -0.566 (inactive) | 4e-06 (inactive) | 0.0112 (active) | 10.3% (inactive) | 24.3% (inactive)
CCc1nnc(NC(=O)c2ccc(S(=O)(=O)NC3CCCCC3)cc2)s1 | 534 | 0.4% (inactive) | 20.7% (inactive) | 107% | -22.8% (inactive) | 110% | -0.307 (inactive) | -6e-05 (inactive) | 0.00791 (inactive) | 0.752% (inactive) | -17.5% (inactive)
O=C(O)CCNc1ccc2c(c1)OCCO2 | 510 | -26.5% (inactive) | 10% (inactive) | 118% | -25.3% (inactive) | 116% | -0.348 (inactive) | -3.8e-05 (inactive) | 0.00514 (inactive) | 4.8% (inactive) | 5.31% (inactive)
CCN(c1cccc(C)c1)S(=O)(=O)c1ccc2[nH]c(=O)c(=O)[nH]c2c1 | 415 | 6.2% (inactive) | 7.1% (inactive) | 93.5% | -8.3% (inactive) | 98% | -0.514 (inactive) | -0.000128 (inactive) | 0.00491 (inactive) | 12.5% (inactive) | 21.6% (inactive)
Cc1cccn2c(=O)c3cc(C#N)c(=NC(=O)c4cccnc4)n(CC4CCCO4)c3nc12 (centres undefined) | 852 | -2.8% (inactive) | -7.5% (inactive) | 105% | -74.7% (inactive) | 107% | -0.0377 (active) | -8.2e-07 (inactive) | 0.0039 (inactive) | -14.2% (inactive) | -0.613% (inactive)
S=c1[nH]c2ccc(Cl)cc2[nH]1 | 457 | -3.8% (inactive) | -4% (inactive) | 91.1% | -78.7% (inactive) | 110% | -0.449 (inactive) | -3.7e-05 (inactive) | 0.00564 (inactive) | 21.3% (inactive) | 33.3% (inactive)
Cc1cc(Cl)c(S(=O)(=O)N2CCN(c3ccc(F)cc3)CC2)cc1OCC(N)=O | 373 | -9% (inactive) | 0.5% (inactive) | 97.1% | -37.6% (inactive) | 96.1% | -0.587 (inactive) | -9.2e-05 (inactive) | 0.0038 (inactive) | 19.6% (inactive) | 9.49% (inactive)
CCCn1c(SCC(=O)N2CCCc3ccccc32)nnc1-c1ccccn1 | 471 | -0.8% (inactive) | -0.4% (inactive) | 100% | -20.1% (inactive) | 113% | -0.59 (inactive) | -6.6e-06 (inactive) | 0.00584 (inactive) | 20.3% (inactive) | 20% (inactive)
CSc1nnc(-c2nnc(SC)n2-c2ccccc2)n1-c1ccccc1 | 879 | -9.3% (inactive) | -8% (inactive) | 109% | -143% (inactive) | 123% | -0.532 (inactive) | -2.1e-05 (inactive) | 0.00464 (inactive) | 9.27% (inactive) | 27.2% (inactive)
O=C(CSc1nc(-c2ccco2)cc(C(F)(F)F)n1)N1CCCc2ccccc21 | 700 | 0% (inactive) | 3.1% (inactive) | 104% | -20.9% (inactive) | 114% | -0.585 (inactive) | -2.5e-05 (inactive) | 0.00488 (inactive) | 19% (inactive) | 13.4% (inactive)
CC1N=C2c3ccccc3N=C(SCc3cc(=O)n4cc(Cl)ccc4n3)N2C1=O (centres undefined) | 346 | 7.6% (inactive) | 18.8% (inactive) | 102% | 32.4% (inactive) | 92.4% | -0.478 (inactive) | -0.0001 (inactive) | 0.00478 (inactive) | 13.1% (inactive) | 18.7% (inactive)
CC1(C)CC(=O)c2c(O)cc(O)cc2O1 | 652 | -15.6% (inactive) | -5.4% (inactive) | 83.3% | -55.7% (inactive) | 99.8% | -0.482 (inactive) | -4.2e-05 (inactive) | 0.00586 (inactive) | 5.4% (inactive) | -1.77% (inactive)
O=C(CSc1nnc2sc3ccccc3n12)c1ccco1 | 308 | 1.9% (inactive) | 23.4% (inactive) | 83.3% | 19.6% (inactive) | 91.6% | -0.293 (inactive) | -5e-05 (inactive) | 0.00582 (inactive) | -17.8% (inactive) | -83.7% (inactive)
